# Source: PubChem BioAssay (Sanford-Burnham Center for Chemical Genomics)
# SUMO HTRF inh = SUMOylation inhibition | HTRF SUMOylation assay, SAE1/SAE2 + UBC9, in vitro | inhibition, % at 35 µM | 290,000 compounds, 0.36% hits; in the data active = inhibition above about 50%, passing the limit was not always enough
# Target sequence (P63279 whole entry, looked up): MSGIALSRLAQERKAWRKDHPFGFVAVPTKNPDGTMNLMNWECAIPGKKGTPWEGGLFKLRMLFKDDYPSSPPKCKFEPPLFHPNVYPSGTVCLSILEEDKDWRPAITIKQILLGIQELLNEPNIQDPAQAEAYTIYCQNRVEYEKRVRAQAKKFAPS
# SUMO1 PPI mod = modulators of human SUMO1-mediated protein-protein interactions | inhibition, % at 20 µM | SUMO1 binding to a labelled peptide, TR-FRET, 1 h | 360,000 compounds, 0.33% hits | P63165; in the data active = inhibition above about 37%
# Target sequence (P63165 whole entry, looked up): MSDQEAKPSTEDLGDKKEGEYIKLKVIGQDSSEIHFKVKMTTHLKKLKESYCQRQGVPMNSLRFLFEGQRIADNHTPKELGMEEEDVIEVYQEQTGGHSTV
# STEP block = blocks human striatal-enriched tyrosine phosphatase; P54829; recombinant STEP, OMFP fluorogenic substrate, fluorescence; inhibition, % at 20 µM; 360,000 compounds, 0.25% hits;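 active = inhibition at 20 µM, scaled per plate between control wells, above about 37%, limit read from the data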;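 also: 0% = DMSO with enzyme and substrate and 100% = substrate only without enzyme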
#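 Assay system: isolated STEP enzyme. Buffer or medium: pH 6.0 Bis-Tris with DTT and Tween 20. Also added: fluorogenic phosphatase substrate OMFP at 25 µM final. Dosing: 20 µM, 1% DMSO. Timing: 20 min reaction, room temperature, in the dark. Measured by: fluorescence intensity, excitation 480 nm, emission 540 nm. Evaluation: normalized % inhibition.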
# LMPTP block = blocks human LMPTP phosphatase | P24666 | recombinant LMPTP-A, OMFP fluorogenic substrate, fluorescence intensity | inhibition, % at 20 µM | 360,000 compounds, 0.22% hits;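 active = compounds that cut the enzyme signal by at least half of the control window in the single-dose screen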;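 also: plate controls were DMSO wells with enzyme plus substrate for no effect and substrate without enzyme for full effect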
# Target sequence (P24666 whole entry, looked up): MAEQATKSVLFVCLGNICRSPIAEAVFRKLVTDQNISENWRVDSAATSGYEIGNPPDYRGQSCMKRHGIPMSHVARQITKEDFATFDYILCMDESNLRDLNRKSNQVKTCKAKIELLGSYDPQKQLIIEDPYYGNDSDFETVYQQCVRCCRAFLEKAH
#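 Assay system: LMPTP-A phosphatase enzyme | Input: 0.625 nM enzyme | Also added: Fluorogenic phosphatase substrate OMFP at 400 µM final | Compound dosing: One test concentration per compound, 20 µM, with 3% DMSO overall | Schedule: 50 min enzyme reaction at room temperature, protected from light | Signal: Fluorescence intensity | Benchmarks: no-enzyme and uninhibited controls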
# DNMT1 block = inhibitors of human DNMT1; P26358; DNMT1 molecular beacon, Hinp1I cleavage, fluorescence; inhibition (reported as % activation of signal), % at 10 µM; 360,000 compounds, 0.83% hits; AID 588458; in the data active = inhibition above about 50%
# Scp1 inh = blocks human Scp-1 phosphatase activity; 340,000 compounds, 0.88% hits; inhibition, % at 20 µM; Recombinant Scp1, phosphopeptide, malachite green phosphate absorbance; Q9GZU7;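 active = inhibition above about 50% at 20 µM, limit read from the data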;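 also: plate controls were DMSO wells with enzyme for no effect and wells lacking enzyme for full effect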
# Target sequence (Q9GZU7 76-261 limits assumed): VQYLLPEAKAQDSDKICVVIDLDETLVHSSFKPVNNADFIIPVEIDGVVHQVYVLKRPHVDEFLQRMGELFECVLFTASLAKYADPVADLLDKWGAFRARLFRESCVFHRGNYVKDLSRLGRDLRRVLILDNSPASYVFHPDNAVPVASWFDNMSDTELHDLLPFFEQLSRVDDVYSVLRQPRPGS
#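 Test system – truncated SCP-1 phosphatase (76-261aa) · Reagent – Phosphorylated 17-residue peptide substrate · Incubation – 45 min room-temperature reaction, 5 min colour, 30 min stabiliser · Detection – colorimetric phosphate reagent with accelerator and stabiliser, absorbance at 630 nm · Measure – % inhibition at 20 µM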
# DNMT1 interf DR = shows spectral interference in the DNMT1 beacon assay; shares compounds with DNMT1 block; molecular beacon fluorescence, spectral interference counter-screen; IC50, µM; 200 tested, under 10 active; AID 602382; call rule not given here
# DNMT1 inh conf = DNMT1 inhibition confirmation, single concentration; shares compounds with DNMT1 block; DNMT1 molecular beacon HinP1I cleavage, fluorescence; inhibition, % at 10 µM; 2,300 compounds, 8% hits; AID 602385;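 active = average inhibition of at least 30% in the single-concentration confirmation test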
# Beacon interf = shows spectral interference in the DNMT1 beacon assay. shares compounds with DNMT1 block. DNMT1 molecular beacon spectral interference counterscreen, fluorescence 485/520. activation (fluorescence interference), % at 10 µM. 2,300 compounds, 1% hits. AID 602387;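 active = activation of at least 30% at 10 µM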;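 also: DNMT1 catalytic domain with a HinP1I cleavage step and a FAM/dabcyl DNA beacon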
# Active calls of the source: *; . = no result given. Sampled rows, rich in hits. Any-hit rate of the full collection: about 1.9%.
SMILES,SUMO HTRF inh,SUMO1 PPI mod,STEP block,LMPTP block,DNMT1 block,Scp1 inh,DNMT1 inh conf,Beacon interf,others
Cc1ccc(-n2cccc2/C=C2/C(=N)N3C(=NC2=O)SN=C3S(C)(=O)=O)cc1Cl,46.0,13.2,10.7,12.2,83.7*,38.4,37.1*,-3.0,DNMT1 interf DR=>99
Cc1ccc2c(c1)C1C[N+](C)(CC(=O)Nc3ccccc3Cl)CCC1N2C(=O)c1ccccc1Cl (stereo not drawn),.,-10.7,-3.0,-0.2,5.2,5.3,.,.,
O=C(COC(=O)/C=C/c1cccc(C(F)(F)F)c1)NC(c1ccccc1)c1ccccc1,12.0,-5.6,3.0,-1.4,56.1*,-4.4,0.1,2.6,
COc1ccc(CC(=O)OCC(=O)NC2CCCCC2)cc1OC,.,4.9,-2.0,-1.3,1.8,-18.1,.,.,
COCCCN1C(=O)C(CC(=O)NCCN2CCOCC2)CC(C(=O)N(C(C)C)C(C)C)=C1C (stereo not drawn),.,0.8,-1.0,-0.3,2.7,.,.,.,
CN1CCN(S(=O)(=O)c2ccc(NS(=O)(=O)c3ccccc3)cc2)CC1,12.5,4.0,-4.9,-1.1,0.2,-4.2,.,.,
CC(=O)Nc1ccc(N2C(=O)c3cccc4c(O)ccc(c34)C2=O)cc1,36.9,-104.6,-32.4,-0.7,50.9*,11.7,106.2*,98.9*,
O=C(O)CCc1ccc(-c2ccc(Br)cc2)n1Cc1ccco1,28.3,6.6,2.0,2.0,72.9*,1.8,9.8,2.0,
O=C(CNC(=O)Cc1ccccc1)NCC(=O)OCc1ccccc1,33.7,1.3,2.9,-1.1,67.7*,1.1,-0.4,2.9,
CC(=O)Nc1ccc2cnn(C(C)=O)c2c1,.,3.3,-0.5,-0.5,2.4,.,.,.,
Cc1ccc(OCC(=O)c2cc(C)n(Cc3cccs3)c2C)c([N+](=O)[O-])n1,18.9,-19.0,2.6,2.1,-3.9,-9.7,.,.,
NC(=O)CC(NC(=O)Cc1ccc(Br)cc1)c1ccc(N2CCCCCCC2)c([N+](=O)[O-])c1 (stereo not drawn),29.6,0.4,1.9,-0.8,65.0*,-3.0,-1.1,1.9,
O=C(c1ccc(F)c(F)c1)N1CCC2(CC1)NCCc1[nH]cnc12,.,-2.5,0.8,-0.9,-2.0,3.8,.,.,
CC1CC(C)CN(S(=O)(=O)c2ccc3c(c2)CC(C)N3C(=O)C2CC2)C1 (stereo not drawn),5.0,3.2,4.0,1.1,1.3,-2.3,.,.,
O=C(NNc1cc(N2CCCC2)nc(N2CCCC2)n1)c1ccc([N+](=O)[O-])cc1,.,37.1*,-0.4,11.0,55.6*,-6.5,-3.6,-11.1,
COc1cccc(NC(=O)CN(C)C(=O)CCCc2nc3ccccc3s2)c1,.,5.7,1.6,0.6,-0.1,1.6,.,.,
NC(=O)CC(NC(=O)Cc1cccc2ccccc12)c1ccc(NC2CCCCC2)c([N+](=O)[O-])c1 (stereo not drawn),48.0,-4.4,7.9,0.1,64.3*,-2.3,1.9,3.9,
Cc1ccc(NC(=O)CSc2nsc(SCC(=O)Nc3ccc(C)cc3C)c2C#N)c(C)c1,13.7,-0.7,-0.6,-1.5,52.3*,-3.1,3.0,3.3,
CN(C)c1ccc(/C=N/NC(=O)c2ccc(CN3C(=O)c4cccc5cccc3c45)cc2)cc1,10.7,.,.,.,.,.,.,.,
CCOC(=O)C1CCCN(C(=O)c2cc(C#N)cs2)CC1 (stereo not drawn),.,-1.7,-0.5,5.5,7.1,.,.,.,
N#Cc1ccc(C(=O)CSc2n[nH]c(=O)n2-c2cccnc2)cc1,23.6,-3.5,-4.2,-0.3,-4.1,3.8,.,.,
COc1cc(/C=C2/SC(=O)N(Cc3ccccc3Cl)C2=O)ccc1OCc1ccncc1,-6.5,0.3,-1.2,-0.2,63.9*,17.5,7.2,8.5,
COCCNC(=O)C(OC(=O)CC1Sc2ccccc2NC1=O)c1ccccc1 (stereo not drawn),3.8,2.0,10.0,-0.3,1.6,-5.6,.,.,
CC(=O)NC(CC(=O)NC(C)c1ccc(Cl)cc1Cl)c1ccccc1 (stereo not drawn),3.8,0.7,-0.9,-1.4,67.9*,-4.2,-0.2,1.5,
COC1=C(N)C(=O)c2nc(C)ccc2C1=O,.,0.1,2.2,2.6,77.6*,34.4,53.4*,-7.4,DNMT1 interf DR=>99
SMILES,SUMO HTRF inh,SUMO1 PPI mod,STEP block,LMPTP block,DNMT1 block,Scp1 inh,DNMT1 inh conf,Beacon interf,others
COc1ccc2cc(/C=N/NC(=O)CSCc3ccc([N+](=O)[O-])cc3)c(Cl)nc2c1,-6.1,3.7,-2.4,0.8,64.5*,-7.7,6.0,1.0,
CC1=C(C(=O)Nc2ccc(C)cc2C)C(c2ccc(Cl)cc2)n2nc(C(=O)OC(C)C)nc2N1 (stereo not drawn),11.0,-2.5,2.6,-3.2,56.5*,-4.4,1.8,-0.2,
Oc1[nH]c2ccccc2c1N=Nc1nc2ccccc2s1,-3.7,-41.8,1.0,15.0,1.6,30.7,.,.,
CC(C)C(NS(=O)(=O)c1cccs1)C(=O)N1CCC(C(N)=O)CC1 (stereo not drawn),.,-4.1,-1.0,0.0,7.0,-1.1,.,.,
O=C(COc1ccc(Cl)cc1)NN=C1CCCCCCC1,14.5,0.1,1.1,1.1,1.0,-4.2,.,.,
COc1cc(-c2csc(N3CCOCC3)n2)cc(OC)c1OC,7.2,-6.2,-0.7,0.9,-1.7,-9.6,.,.,
CCc1cccc(CC)c1-n1c(SCC(=O)c2c(N)n(C)c(=O)n(C)c2=O)nnc1-c1cccnc1,-0.7,2.7,3.3,0.5,59.5*,-2.4,0.3,-3.2,
CC(C)(C)CN1CCNC[C@H]1Cc1ccc(O)cc1,.,10.5,2.1,-0.4,75.8*,-0.2,3.3,4.2,
O=C(Nc1ccc2nc(-c3ccco3)c(-c3ccco3)nc2c1)N1CCN(c2ccccn2)CC1,68.6,45.8*,5.4,87.4*,93.0*,92.0*,0.4,-1.5,
CNC(=O)CSc1nnc(-c2ccco2)n1-c1cccc(OC)c1,1.4,6.9,-3.0,-0.7,-1.8,1.2,.,.,
N#CCCN(C(=O)COC(=O)CCN=C1NS(=O)(=O)c2ccccc21)c1ccc(F)cc1,.,-0.6,-2.2,-0.6,0.3,-3.8,.,.,
Cn1cc(/C=C/c2cc[n+](C)cc2)c2cc(F)ccc21,6.6,-85.0,-14.5,-0.7,60.3*,36.7,55.6*,52.6*,
C=CCNC(=O)c1ccc2c(c1)N(CC)C(=O)c1ccccc1S2,-0.1,0.9,-4.6,-2.1,-0.2,-4.5,.,.,
COc1cc(/C=C2\SC(=O)N(CC(=O)Nc3ccc(C)cc3)C2=O)cc(Cl)c1OCC(=O)O,48.9,46.5*,98.3*,83.6*,90.0*,25.5,3.2,6.1,
